# Test results taken from ChEMBL document CHEMBL3259621, “Novel merosesquiterpene exerts a potent antitumor activity against breast cancer cells in vitro and in vivo” (Eur J Med Chem, 2014).
# Activity calls are given as the source filed them. The rule behind the calls is not given here.
# Assays:
# [1] = test system: MCF7; test: Induction of apoptosis in human MCF7 cells assessed as increase in total p53 expression level at 2 uM after 4 to 24 hrs by Western blotting analysis relative to control; assay type: functional, cell-based
# Method in brief: (§1)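 MCF-7 seeded at 5 × 10⁴/cm² and exposed at 24 h to 2 µM compound for 0, 4, 8, 16 and 24 h. Lysates separated on 12% SDS gels, transferred to nitrocellulose, blocked in 5% milk. Primary antibodies applied overnight at 4 °C, then secondary 1 h at room temperature. Detection by ECL chemiluminescence with β-actin as loading reference.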
# [2] = test system: Mus musculus; test: Toxicity in C57BL/6 mouse allografted with mouse E0771 cells assessed as diarrhea at 5 to 15 mg/kg, po; assay type: organism-based; parameters: dose 5-15 mg/kg, route oral; conditions: in vivo
# Method in brief: (§2)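 C57BL/6 mice (10 per group) injected subcutaneously in the right side with 1 × 10⁶ E0771 cells. At day 9, with tumours at 75 mm³, mice were randomised to oral vehicle (1% methylcellulose) or 5, 10 or 15 mg/kg on six occasions. Animals were monitored to day 42 for survival and for signs of toxicity such as hair loss or diarrhoea.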
# [3] = Therapeutic index, ratio of IC50 for human MCF10A cells to IC50 for human T47D cells; assay type: cell-based, MCF-10A; conditions: MCF10A cells versus T47D cells, read-out: Ratio IC50
# [4] = test system: Mus musculus; test: Toxicity in C57BL/6 mouse allografted with mouse E0771 cells assessed as hair loss at 5 to 15 mg/kg, po; assay type: organism-based; parameters: dose 5-15 mg/kg, route oral; conditions: in vivo; method in brief: as §2
# [5] = test system: MCF7; test: Induction of apoptosis in human MCF7 cells assessed as early apoptotic cells at 3 uM after 48 hrs by annexin V staining-based flow cytometry (reference value: 0.205 %); assay type: functional
# [6] = Therapeutic index, ratio of IC50 for human MCF10A cells to IC50 for human MCF7 cells; assay type: cell-based, MCF-10A; conditions: MCF10A cells versus MCF7 cells, read-out: Ratio IC50
# [7] = test system: RKO; test: Cytotoxicity against human RKO cells after 3 days by SRB assay; assay type: functional, cell-based; conditions: 72 h
# Method in brief: (§3)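 Cells seeded at 5 × 10³ cells/cm² in quadruplicate and, after 24 h, treated with increasing concentrations for 3 days. Compounds diluted from DMSO stock, final DMSO <0.1% v/v. Cells were fixed with cold 10% TCA, stained with 0.4% sulforhodamine B in 1% acetic acid, and dye solubilised in 10 mM Tris-base pH 10.5. OD read at 492 nm. IC50 obtained by linear interpolation on a semi-log dose-response curve.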
# [8] = Cytotoxicity against human MCF10A cells after 3 days by SRB assay; assay type: cell-based; conditions: MCF-10A, 72 h; method in brief: as §3
# [9] = test system: MCF7; test: Induction of apoptosis in human MCF7 cells assessed as reduction in cyclin D1 protein expression at 2 uM after 4 hrs by Western blotting analysis relative to control; assay type: functional; parameters: scale not given: the % may be the effect or the level left; method in brief: as §1
# [10] = test system: MCF7; test: Cytotoxicity against human MCF7 cells at 1 to 3 uM after 3 days by SRB assay in presence of NAC; assay type: functional, cell-based
# Method in brief: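 MCF-7 seeded at high density (5 × 10⁴/cm²) and treated at 24 h with compound for 3 days, with or without 20 mM NAC. Viable cells quantified by sulforhodamine B staining, OD 492 nm. Viability reduction expressed versus untreated controls.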
# [11] = test system: MCF7; test: Cell cycle arrest in human MCF7 cells assessed as accumulation at G0-G1 phase at 3 uM after 24 hrs by propidium iodide/RNAse staining-based FACS analysis (reference value: 42.34 %); assay type: functional
# [12] = test system: A549; test: Cytotoxicity against human A549 cells after 3 days by SRB assay; assay type: functional, cell-based; conditions: A549, 72 h
# Method in brief: (§4)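 Cells seeded in quadruplicate at 5 × 10³ cells/cm². Compound added at 24 h over increasing concentrations for 3 days. Cells fixed with cold 10% TCA, stained with 0.4% sulforhodamine B in 1% acetic acid, dye solubilized in 10 mM Tris pH 10.5, OD read at 492 nm. IC50 taken by linear interpolation of the semi-log dose-response curve. DMSO below 0.1% final.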
# [13] = test system: MCF7; test: Induction of apoptosis in human MCF7 cells assessed as apoptotic cells at 1 uM after 48 hrs by annexin V staining-based flow cytometry (reference value: 3.44 %); assay type: functional
# [14] = test system: MCF7; test: Induction of apoptosis in human MCF7 cells assessed as increase in p27 expression at 2 uM after 4 to 24 hrs by Western blotting analysis relative to control; assay type: functional, cell-based; method in brief: as §1
# [15] = test system: T47D; test: Cytotoxicity against human T47D cells after 3 days by SRB assay; assay type: functional, cell-based; conditions: 72 h; method in brief: as §3
# [16] = test system: MCF7; test: Induction of apoptosis in human MCF7 cells assessed as reduction in cyclin B1 protein expression at 2 uM after 16 hrs by Western blotting analysis; assay type: functional; parameters: scale not given: the % may be the effect or the level left; method in brief: as §1
# [17] = test system: MCF7; test: Cell cycle arrest in human MCF7 cells assessed as accumulation at […] phase after 48 hrs by propidium iodide/RNAse staining-based FACS analysis; assay type: functional
# [18] = test system: MCF7; test: Induction of apoptosis in human MCF7 cells assessed as increase in E-cadherin expression at 1 to 2 uM after 48 hrs by FACS analysis; assay type: functional, cell-based
# Method in brief: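 MCF-7 seeded at 5 × 10⁴/cm² and treated at 24 h with 1 or 2 µM compound for 48 h. Labelled with fluorochrome-conjugated anti-E-cadherin or anti-β-catenin antibody for 30 min at 4 °C in the dark, washed in PBS. Mean fluorescence intensity measured by FACScan flow cytometry.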
# [19] = Therapeutic index, ratio of IC50 for human CCD-18Co cells to IC50 for human SW480 cells; assay type: cell-based; conditions: CCD-18Co cells versus SW480 cells, read-out: Ratio IC50
# [20] = test system: MCF7; test: Induction of apoptosis in human MCF7 cells assessed as increase in phosphorylated p53 level at 2 uM after 4 to 24 hrs by Western blotting analysis relative to control; assay type: functional, cell-based; method in brief: as §1
# [21] = test system: MCF7; test: Cell cycle arrest in human MCF7 cells assessed as accumulation at G2-M phase at 2 uM after 24 hrs by propidium iodide/RNAse staining-based FACS analysis (reference value: 8.20 %); assay type: functional
# [22] = test system: MCF7; test: Induction of apoptosis in human MCF7 cells assessed as apoptotic cells at 3 uM after 48 hrs by annexin V staining-based flow cytometry (reference value: 3.44 %); assay type: functional
# [23] = test system: MCF7; test: Induction of apoptosis in human MCF7 cells assessed as apoptotic cells at 2 uM after 48 hrs by annexin V staining-based flow cytometry (reference value: 3.44 %); assay type: functional
# [24] = test system: MCF7; test: Induction of apoptosis in human MCF7 cells assessed as early apoptotic cells at 2 uM after 48 hrs by annexin V staining-based flow cytometry (reference value: 0.205 %); assay type: functional
# [25] = test system: T84; test: Cytotoxicity against human T84 cells after 3 days by SRB assay; assay type: functional, cell-based; conditions: T84, 72 h; method in brief: as §4
# [26] = test system: MCF7; test: Cell cycle arrest in human MCF7 cells assessed as accumulation at […] phase at 3 uM after 48 hrs by propidium iodide/RNAse staining-based FACS analysis (reference value: 8.02 %); assay type: functional
# [27] = test system: MDA-MB-231; test: Cytotoxicity against human MDA-MB-231 cells after 3 days by SRB assay; assay type: functional, cell-based; conditions: MDA-MB-231, 72 h; method in brief: as §3
smiles,measurement,setting,value
C=C1CC[C@@H]2[C@](C)(CCC[C@]2(C)C(=O)OC)[C@H]1Cc1c(C)ccc2c1C(=O)C=CC2=O,Activity,[1],Active
same,Activity,[2],Non-toxic
same,selectivity ratio,[3],5
same,Activity,[4],Non-toxic
same,Activity,[5],19.5%
same,selectivity ratio,[6],9
same,IC50,[7],0.59 µM
same,IC50,[8],3.15 µM
same,Activity,[9],80%
same,Activity,[10],inactive
same,Activity,[11],75.7%
same,IC50,[12],1.38 µM
same,Activity,[13],11.07%
same,Activity,[14],Active
same,IC50,[15],0.63 µM
same,Activity,[16],6%
same,Activity,[17],Dose-dependent effect
same,Activity,[18],Active
same,selectivity ratio,[19],0.36
same,Activity,[20],Active
same,Activity,[21],19.25%
same,Activity,[22],57.8%
same,Activity,[23],29.13%
same,Activity,[24],12.5%
same,IC50,[25],0.56 µM
same,Activity,[26],39.91%
same,IC50,[27],0.46 µM
